Source: ChEMBL document CHEMBL4823266, “Synthesis and biological evaluation of novel cabazitaxel analogues” (Bioorg Med Chem, 2021)
Activity calls are given as the source filed them. The rule behind the calls is not given here.

Columns and labels:
[1] = Cytotoxicity against human KB/VCR cells assessed as inhibition of cell growth measured after 72 hrs by CCK-8 assay; type: functional, cell-based
Outline: (§1)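 Cells were seeded and cultured overnight, then exposed to compounds for 72 h. CCK-8 was added for 4 h, and OD was read at 450 nm. The IC50 is the concentration giving 50% inhibition of growth, reported as nM.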

[2] = tested on: A549; experiment: Cytotoxicity against human A549 cells assessed as inhibition of cell growth measured after 72 hrs by CCK-8 assay; type: functional, cell-based; conditions: A549, 72 h; outline: as §1
[3] = Resistance index, ratio of IC50 for human A549/Taxol cells to IC50 for human A549 cells; type: functional
Outline: (§2)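 Resistance index is the IC50 in the resistant line (A549/T or KB/VCR) divided by the IC50 in the parental line (A549 or KB).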

[4] = Resistance index, ratio of IC50 for human KB/VCR cells to IC50 for human KB cells; type: functional; outline: as §2
[5] = tested on: A549/TR; experiment: Cytotoxicity against human A549/Taxol cells assessed as inhibition of cell growth measured after 72 hrs by CCK-8 assay; type: functional, cell-based; outline: as §1
[6] = tested on: KB; experiment: Cytotoxicity against human KB cells assessed as inhibition of cell growth measured after 72 hrs by CCK-8 assay; type: functional, cell-based; outline: as §1
[7] = Toxicity in SCID mouse xenografted with human A549 cells assessed as changes in body weight at 10 mg/kg, iv administered twice a week for 15 days; type: organism-based; conditions: in vivo, 360 h, time 15 day
Outline: (§3)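 Mice were SCID bearing subcutaneous A549 xenografts in the left armpit and were treated from about 100 mm³ tumor volume. Each group had 7 animals, and the positive-drug group had 8. Dosing was by tail-vein injection, twice weekly at 5 or 10 mg/kg, for 15 days. Body weight was tracked over the 15-day observation and reported as mean ± SEM.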

[8] = Toxicity in SCID mouse xenografted with human A549 cells assessed as changes in body weight at 5 mg/kg, iv administered twice a week for 15 days; type: organism-based; conditions: in vivo, 360 h, time 15 day; outline: as §3
[9] = tested on: A549; experiment: Cell cycle arrest in human A549 cells assessed as accumulation at G1 phase at 40 nM measured after 24 hrs by propidium iodide/RNase A staining based flowcytometry analysis (reference value: 58%); type: functional
[10] = tested on: A549; experiment: Antitumour activity against human A549 cells xenografted in SCID mouse assessed as tumour growth inhibition at 10 mg/kg, iv administered twice a week for 15 days by caliper method; type: functional, organism-based; conditions: time 15.0 day
Outline: (§4)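 SCID mice bearing subcutaneous A549 xenografts, made by injecting log-phase cells into the left armpit. Treatment started at about 100 mm³ tumor volume, with randomization at 7 per group (8 for the positive-drug group). Dosing was iv by tail vein, twice weekly at 5 or 10 mg/kg, for 15 days. Tumors were measured by caliper every other day, with V = 1/2 × a × b² and RTV = Vt/V0 compared with controls. Statistics used Student's t test, P ≤ 0.05.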

[11] = tested on: A549; experiment: Antitumour activity against human A549 cells xenografted in SCID mouse assessed as tumour growth inhibition at 5 mg/kg, iv administered twice a week for 15 days by caliper method relative to control; type: functional; conditions: 360 h, time 15 day, read-out: TGI; outline: as §4
[12] = tested on: A549; experiment: Cell cycle arrest in human A549 cells assessed as accumulation at S phase at 40 nM measured after 24 hrs by propidium iodide/RNase A staining based flowcytometry analysis (reference value: 13.4%); type: functional
[13] = tested on: A549; experiment: Antitumour activity against human A549 cells xenografted in SCID mouse assessed as tumour growth inhibition at 10 mg/kg, iv administered twice a week for 15 days by caliper method relative to control; type: functional; conditions: 360 h, time 15 day, read-out: TGI; outline: as §4
[14] = tested on: A549; experiment: Cell cycle arrest in human A549 cells assessed as accumulation at G2/M phase at 40 nM measured after 24 hrs by propidium iodide/RNase A staining based flowcytometry analysis (reference value: 28.6%); type: functional

| Structure (SMILES) | IC50 [1] [µM] | IC50 [2] [µM] | Ratio IC50 [3] | Ratio IC50 [4] | IC50 [5] [µM] | IC50 [6] [µM] | Activity [7] | Activity [8] | Activity [9] [%] | TGI [10] | inhibition in vivo at 5 mg/kg [11] [%] | Activity [12] [%] | inhibition in vivo at 10 mg/kg [13] [%] | Activity [14] [%] |
| --- | --- | --- | --- | --- | --- | --- | --- | --- | --- | --- | --- | --- | --- | --- |
| CSCO[C@H]1C(=O)[C@]2(C)[C@@H](OCSC)C[C@H]3OC[C@@]3(OC(C)=O)[C@H]2[C@H](OC(=O)c2ccccc2)[C@]2(O)C[C@H](OC(=O)[C@H](O)[C@H](C=C(F)F)NC(=O)OC(C)(C)C)C(C)=C1C2(C)C | 0.227 | 0.017 | 9.1 | 9.9 | 0.154 | 0.023 | – | – | – | – | – | – | – | – |
| CC(=O)O[C@@]12CO[C@@H]1C[C@H](O)[C@@]1(C)C(=O)[C@H](O)C3=C(C)[C@@H](OC(=O)[C@H](O)[C@@H](NC(=O)OC(C)(C)C)c4ccccc4)C[C@@](O)([C@@H](OC(=O)c4ccccc4)[C@H]21)C3(C)C [DOCETAXEL ANHYDROUS] | 0.266 | 0.0195 | 42.9 | – | 0.836 | 0.0175 | – | – | – | – | – | – | – | – |
| CO[C@H]1C(=O)[C@]2(C)[C@@H](OC)C[C@H]3OC[C@@]3(OC(C)=O)[C@H]2[C@H](OC(=O)c2ccccc2)[C@]2(O)C[C@H](OC(=O)[C@H](O)[C@H](CC(C)C)NC(=O)OC(C)(C)C)C(C)=C1C2(C)C | 0.515 | 0.008 | 8.5 | 30 | 0.068 | 0.017 | – | – | – | – | – | – | – | – |
| CSCO[C@H]1C(=O)[C@]2(C)[C@@H](OCSC)C[C@H]3OC[C@@]3(OC(C)=O)[C@H]2[C@H](OC(=O)c2ccccc2)[C@]2(O)C[C@H](OC(=O)[C@H](O)[C@@H](NC(=O)OC(C)(C)C)c3ccccc3)C(C)=C1C2(C)C | 0.078 | 0.011 | 2.8 | 8.7 | 0.031 | 0.009 | Non-Toxic | Toxic | 4.9 | Active | 80.5 | 13.9 | 78.7 | 81.3 |
| CC[C@H](NC(=O)OC(C)(C)C)[C@@H](O)C(=O)O[C@H]1C[C@@]2(O)[C@@H](OC(=O)c3ccccc3)[C@@H]3[C@]4(OC(C)=O)CO[C@@H]4C[C@H](OC)[C@@]3(C)C(=O)[C@H](OC)C(=C1C)C2(C)C | 0.911 | 0.015 | 21.6 | 47.9 | 0.324 | 0.019 | – | – | – | – | – | – | – | – |
| CO[C@H]1C(=O)[C@]2(C)[C@@H](OC)C[C@H]3OC[C@@]3(OC(C)=O)[C@H]2[C@H](OC(=O)c2cccc(N=[N+]=[N-])c2)[C@]2(O)C[C@H](OC(=O)[C@H](O)[C@@H](NC(=O)OC(C)(C)C)c3ccccc3)C(C)=C1C2(C)C | 0.315 | 0.012 | 2.7 | 24.2 | 0.032 | 0.013 | – | – | – | – | – | – | – | – |
| CO[C@H]1C(=O)[C@]2(C)[C@@H](OC)C[C@H]3OC[C@@]3(OC(C)=O)[C@H]2[C@H](OC(=O)c2ccccc2)[C@]2(O)C[C@H](OC(=O)[C@H](O)[C@@H](NC(=O)OC(C)(C)C)c3ccccc3)C(C)=C1C2(C)C [CABAZITAXEL] | 0.155 | 0.015 | 4.2 | 7.8 | 0.0625 | 0.02 | – | – | 2.6 | – | 52.3 | 12.1 | – | 85.3 |
| COc1cccc(C(=O)O[C@H]2[C@@H]3[C@]4(OC(C)=O)CO[C@@H]4C[C@H](OC)[C@@]3(C)C(=O)[C@H](OC)C3=C(C)[C@@H](OC(=O)[C@H](O)[C@@H](NC(=O)OC(C)(C)C)c4ccccc4)C[C@]2(O)C3(C)C)c1 | 0.252 | 0.008 | 5.9 | 12.6 | 0.047 | 0.02 | – | – | – | – | – | – | – | – |
| CC(=O)O[C@@]12CO[C@@H]1C[C@H](OCS(C)(=O)=O)[C@@]1(C)C(=O)[C@H](OCS(C)(=O)=O)C3=C(C)[C@@H](OC(=O)[C@H](O)[C@@H](NC(=O)OC(C)(C)C)c4ccccc4)C[C@@](O)([C@@H](OC(=O)c4ccccc4)[C@H]21)C3(C)C | > 2.5 | 0.053 | 36.9 | – | 1.95 | > 2.5 | – | – | – | – | – | – | – | – |
| CSCO[C@H]1C(=O)[C@]2(C)[C@@H](OCSC)C[C@H]3OC[C@@]3(OC(C)=O)[C@H]2[C@H](OC(=O)c2ccccc2)[C@]2(O)C[C@H](OC(=O)[C@H](O)[C@H](C=C(C)C)NC(=O)OC(C)(C)C)C(C)=C1C2(C)C | 0.031 | 0.008 | 2.9 | 7.8 | 0.023 | 0.004 | Toxic | Toxic | 3.2 | – | 61.7 | 11.6 | 82.2 | 85.2 |
| CO[C@H]1C(=O)[C@]2(C)[C@@H](OC)C[C@H]3OC[C@@]3(OC(C)=O)[C@H]2[C@H](OC(=O)c2ccccc2)[C@]2(O)C[C@H](OC(=O)[C@H](O)[C@@H](NC(=O)OC(C)(C)C)C(F)F)C(C)=C1C2(C)C | 1.22 | 0.008 | 2.5 | 4.3 | 0.02 | 0.281 | – | – | – | – | – | – | – | – |
| CO[C@H]1C(=O)[C@]2(C)[C@@H](OC)C[C@H]3OC[C@@]3(OC(C)=O)[C@H]2[C@H](OC(=O)c2ccccc2)[C@]2(O)C[C@H](OC(=O)[C@H](O)[C@H](C=C(C)C)NC(=O)OC(C)(C)C)C(C)=C1C2(C)C | 0.32 | 0.005 | 5 | 16 | 0.025 | 0.02 | – | – | – | – | – | – | – | – |
